# Experimental data from publication PMC8556345 (Cell, 2021).
# Where no end group is shown, it is not given here.
# How the values were obtained:
# [1] = TAMRA-GRP imaging in acute brain slices, flow-in delay; design: species or system mouse; settings: 300 nM, bath
# Summary of the method: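 Non-fluorescent acute brain slices were imaged through a 650/100 nm emission filter. […] Arrival in the bath was defined as the first time point at which fluorescence rose 2 SD above baseline.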
# GRP receptor (GRPR) [2] = experiment: binding to GRP receptor; settings: statement in method; no data shown
# grpLight in ACx = experiment: in vivo dual-color photometry of grpLight and TAMRA-GRP, diffusion in cortex; design: species or system mouse; settings: infusion into distant cortical area
# [3] = system: motor cortex pyramidal cells; experiment: whole-cell current-clamp, membrane potential, motor cortex pyramidal cells; type: cell-based, mouse; settings: GRP; bath with NBQX, CPP, gabazine, CGP and TTX; 10 cells
# [4] = system: Sst+ and Pvalb+ cells, motor cortex; experiment: immediate early gene; type: in vivo, mouse
# Summary of the method: (§1)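 Brains were frozen 45 min later for Fos and Npas4 FISH. Expression was the cell area covered by label, in manually drawn ROIs across all layers, 2-3 slices per mouse. Right-hemisphere values were normalized to the left-hemisphere mean per cell type.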
# motor cortex PVALB cells [5] = experiment: IPSC frequency, motor cortex PVALB cells; type: cell-based, mouse; settings: GRP bath, NBQX and CPP
# Summary of the method: (§2)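 Whole-cell voltage clamp at −70 mV in acute coronal slices at 30-32°C, with 3-4 MΩ pipettes. The pipette held K⁺-based high-Cl⁻ solution (127.5 mM KCl, pH 7.3), and the bath held NBQX and CPP at 10 μM each.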
# ACx Pyr cells = experiment: IPSC frequency, ACx Pyr cells; type: cell-based, mouse; settings: GRP bath, NBQX and CPP
# Summary of the method: as §2
# ACx SST cells [6] = experiment: IPSC frequency, ACx SST cells; type: cell-based, mouse; settings: GRP bath, NBQX and CPP, TTX-sensitive; n=10
# motor cortex PVALB cells [7] = experiment: whole-cell current-clamp, membrane potential, motor cortex PVALB cells; type: cell-based, mouse; settings: GRP; bath with NBQX, CPP, gabazine, CGP and TTX; 15 cells
# ACx SST cells [8] = experiment: whole-cell current-clamp, membrane potential, ACx SST cells; type: cell-based, mouse; settings: ACx (and M1), compared to VIP cells
# GRP receptor (GRPR) [9] = settings: ref Kroog et al., 1995; cited from earlier work
# motor cortex SST cells [10] = experiment: whole-cell current-clamp, membrane potential, motor cortex SST cells; type: cell-based, mouse; settings: GRP; bath with NBQX, CPP, gabazine, CGP and TTX; 10 cells
# ACx SST cells [11] = experiment: EPSC frequency, ACx SST cells; type: cell-based, mouse; settings: GRP bath, gabazine; n = 11
# Summary of the method: (§3)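 Acute coronal slices were incubated in oxygenated Ringer's at 32°C for ~15 min, then held at RT. SST and PVALB cells were identified in Sst-EGFP or Pvalb-EGFP mice. Whole-cell recordings were made at 30-32°C, voltage-clamped at −70 mV, with K⁺-gluconate low-Cl⁻ pipette solution and 10 μM gabazine.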
# [12] = system: auditory cortex VIP cells; experiment: GCaMP acute slice Ca2+ imaging, ACx VIP cells; type: cell-based, mouse
# L3/4 ACx VIP cells = experiment: spike probability of VIP cells upon optogenetic stimulation of thalamic inputs; type: cell-based, mouse
# Summary of the method: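 L3/4 auditory cortex VIP cells, identified by EGFP in Vip-EGFP or Vip-IRES-Cre x H2B-EGFP mice, were recorded whole-cell in current clamp with low-Cl⁻ K⁺-based solution at 30-32°C. Thalamic inputs were stimulated with 1 s bursts of 5 ms light pulses at 20 Hz every 20 s. […] Spontaneous and evoked spikes were counted.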
# motor cortex SST cells [13] = experiment: IPSC frequency, motor cortex SST cells; type: cell-based, mouse; settings: GRP bath, NBQX and CPP
# Summary of the method: as §2
# ACx PVALB cells [14] = experiment: IPSC frequency, ACx PVALB cells; type: cell-based, mouse; settings: GRP bath, NBQX and CPP, TTX-sensitive; n=10
# ACx PVALB cells [15] = experiment: whole-cell current-clamp, membrane potential, ACx PVALB cells; type: cell-based, mouse
# ACx VIP cells [16] = experiment: whole-cell current-clamp, membrane potential, ACx VIP cells; type: cell-based, mouse
# [17] = system: grpLight (GRPR/cpGFP sensor); experiment: grpLight GRP sensor characterization; type: cell-based, human
# SST cells = experiment: EPSC frequency, SST cells, ACx and M1 together; type: cell-based, mouse; settings: GRP bath
# Summary of the method: as §3
# [18] = system: ACx pyramidal (Pyr) cells; experiment: whole-cell current-clamp, membrane potential, ACx pyramidal cells; type: cell-based, mouse; settings: ACx (and M1), compared to VIP cells
# [19] = system: motor cortex (M1) VIP cells; experiment: whole-cell current-clamp, membrane potential, motor cortex VIP cells; type: cell-based, mouse; settings: CPP, gabazine
# ACx PVALB cells [20] = experiment: EPSC frequency, ACx PVALB cells; type: cell-based, mouse; settings: GRP bath, gabazine; n = 10
# Summary of the method: as §3
# M1 SST cells = experiment: EPSC frequency, M1 SST cells; type: cell-based, mouse; settings: GRP bath, gabazine; n = 9
# Summary of the method: as §3
# ACx VIP cells [21] = experiment: in vivo fiber photometry of GCaMP in ACx VIP cells, cannula infusion; design: species or system mouse; settings: 2 μl, 300 μM GRP and TAMRA-GRP, 100 nl/min into visual cortex; n = 3 (grpLight1.2) and 8 (GCaMP) mice
# Summary of the method: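 Decay was corrected by an exponential fit to trace minima (5000-point sliding window). Autofluorescence measured in fluorophore-free implanted mice was subtracted, and GCaMP was normalized to mean mBeRFP fluorescence.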
# [22] = system: Vip+ and glutamatergic cells, motor cortex; experiment: immediate early gene; type: in vivo, mouse
# Summary of the method: as §1
# M1 PVALB cells = experiment: EPSC frequency, M1 PVALB cells; type: cell-based, mouse; settings: GRP bath, gabazine; n = 10
# Summary of the method: as §3
# [23] = 1372 responding VIP cells, male auditory cortex, GRP bath
# [24] = 300 nM GRP, male mice, NBQX, CGP
substance,measurement,setting,value
VSTGAGGGTVLAKMYPRGSHWAVGHLM-NH2 [TAMRA-GRP],"TAMRA-GRP fluorescence peak latency, range","[1]; 3 slices, range",156.4 to 162.8 s
same,"TAMRA-GRP fluorescence response start, range","[1]; 3 slices, range",79 to 95 s
same,TAMRA-GRP fluorescence peak latency,[1]; mean of 3 slices,160.3 s
same,TAMRA-GRP fluorescence response start,[1]; mean of 3 slices,87.4 s
same,efficiency as GRPR ligand,GRP receptor (GRPR) [2],very inefficient GRPR ligand
same,grpLight fluorescence change in ACx following infusion,grpLight in ACx,long-lasting increases minutes after the start of GRP infusion
"VSTGAGGGTVLAKMYPRGSHWAVGHLM-NH2 [GRP, gastrin-releasing peptide]","depolarization, motor cortex pyramidal",[3],0.56 ± 0.49 mV
same,"Npas4 expression, Sst+ and Pvalb+ cells",[4]; 3 μM GRP into right M1,but not Sst^+ and Pvalb^+ cells
same,"Fos expression, Sst+ and Pvalb+ cells",[4]; 200 nl of 3 μM GRP into right M1,without changes in expression
same,"PVALB cells with increased IPSC frequency, M1",motor cortex PVALB cells [5],3 out of 10
same,"mean increase in IPSC frequency, M1 PVALB",motor cortex PVALB cells [5]; n = 10,4.59 ± 2.00 Hz
same,Pyr cells with increased IPSC frequency,ACx Pyr cells,1 out of 10
same,SST cells with increased IPSC frequency,ACx SST cells [6],60%
same,"depolarization, motor cortex PVALB",motor cortex PVALB cells [7],1.78 ± 0.45 mV
same,"GRP-evoked depolarization, SST cells",ACx SST cells [8],significantly smaller than in VIP cells
same,binding to GRPR,GRP receptor (GRPR) [9],high affinity and selectivity
same,"depolarization, motor cortex SST",motor cortex SST cells [10],1.39 ± 0.74 mV
same,"mean increase in EPSC frequency, ACx SST",ACx SST cells [11],1.86 ± 1.15 Hz
same,GCaMP peak latency,[12]; [23],156.9 ± 1.5 s
same,GCaMP response start,[12]; [23],99.4 ± 0.9 s
same,lowest concentration that increased GCaMP fluorescence in most VIP cells,"[12]; ACx of male and female mice and M1, bath application",3 nM
same,cells with Ca2+ oscillations with TTX,"[12]; GRP, with TTX",14%
same,VIP cells with phasic (oscillatory) GCaMP fluctuations,"[12]; GRP, without TTX, NBQX, CPP, gabazine, CGP",26%
same,"GCaMP fluorescence change ΔF/FKCl, female","[12]; median (IQR), female auditory cortex, 580 cells in 14 slices, 300 nM GRP, 2 min, 32°C",11.8 (15.6) % ΔF/FKCl
same,latency of Ca2+ increases after TAMRA-GRP levels increased,[12]; start GCaMP vs start TAMRA-GRP,12 s
same,"average spontaneous spike rate prior to stimulation, after GRP","L3/4 ACx VIP cells; 0 ± 0 Hz before GRP, n = 5 cells",0.09 ± 0.08 Hz
same,average evoked spike probability after GRP,"L3/4 ACx VIP cells; 300 nM GRP bath for 2 min, 14 ± 9% before GRP, 5 ms pulses at 20 Hz, n = 5 cells",52 ± 16%
same,effect on spontaneous spike rate prior to stimulation onset,L3/4 ACx VIP cells; GRP bath,without increasing spontaneous spike rate
same,effect on evoked spike probability,L3/4 ACx VIP cells; optogenetic stimulation of thalamo-cortical afferents,significantly increased the evoked spike probability
same,"SST cells with increased IPSC frequency, M1",motor cortex SST cells [13],4 out of 10
same,"mean increase in IPSC frequency, M1 SST",motor cortex SST cells [13]; n = 10,13.28 ± 5.97 Hz
same,PVALB cells with increased IPSC frequency,ACx PVALB cells [14],40%
same,"GRP-evoked depolarization, PVALB cells","ACx PVALB cells [15]; ACx (and M1), compared to VIP cells",significantly smaller than in VIP cells
same,PVALB cell depolarization vs control recordings without GRP,ACx PVALB cells [15]; Fig. S3D,No significant difference
same,depolarization in female compared to male mice,ACx VIP cells [16]; 300 nM GRP,non-significantly larger depolarization compared to male mice
same,"mean depolarization, female mice","ACx VIP cells [16]; 300 nM GRP, bath NBQX, CPP, gabazine, CGP and TTX, mean ± SEM, 10 cells (Fig. S3C)",8.62 ±1.11 mV
same,duration of burst-like firing activity,"ACx VIP cells [16]; 300 nM for 2 min, male mice",> 1 min
same,neurons with long-lasting burst-like firing activity,"ACx VIP cells [16]; 300 nM for 2 min, male mice",3 out of 10
same,VIP cells that depolarize upon GRP bath application,"ACx VIP cells [16]; 300 nM for 2 min, male mice, acute slices, 30-32°C",7 out of 10
same,dependence of depolarization on concentration,"ACx VIP cells [16]; Fig. 3C, 6-10 cells per group",concentration-dependent
same,concentrations detectable by grpLight,[17],nanomolar concentrations
same,effect on EPSC frequency,SST cells; SST and PVALB cells,hardly affected
same,SST cells with increased EPSC frequency,SST cells; gabazine,2 out of 20
same,"GRP-evoked depolarization, Pyr cells",[18],significantly smaller than in VIP cells
same,M1 VIP neurons with burst-like activity,[19]; [24],3 out of 10
same,VIP cells in M1 that depolarized,[19]; [24],9 out of 10
same,"depolarization, motor cortex VIP","[19]; GRP, bath with NBQX, CGP and TTX, 6 cells",9.38 ± 1.28 mV
same,"mean increase in EPSC frequency, ACx PVALB",ACx PVALB cells [20],1.95 ± 1.43 Hz
same,"mean increase in EPSC frequency, M1 SST",M1 SST cells,1.61 ± 0.97 Hz
same,onset of functional effect on VIP cell Ca2+ vs grpLight detection,ACx VIP cells [21],functional effects on these cells in vivo well before photometric detection of changes in grpLight fluorescence
same,Npas4 expression in Vip-IRES-Cre;Grpr fl/y mice,"[22]; 3 μM GRP into M1, vs control mice",significantly smaller
same,"Npas4 expression, Vip+ and glutamatergic cells",[22]; 3 μM GRP into right M1,significantly increased expression
same,"Fos expression ipsilateral to injection, Vip+ and glutamatergic cells","[22]; 200 nl of 3 μM GRP into right M1, anaesthetized mice, FISH at 45 min",strong increase in Fos
same,"mean increase in EPSC frequency, M1 PVALB",M1 PVALB cells,0.69 ± 0.80 Hz
